As a reminder, the IC50 is the concentration at which inhibition is half-maximal.

In brackets after ≈: the same amount, converted by molar mass. Activity calls are given as the source filed them. The calls are words filed in the database; no cut-off is given here. Some results are limits rather than exact numbers.

One assay has as its system MCF7. Put plainly: Cytotoxicity against human MCF7 cells assessed as [3H]hypoxanthin incorporation after 24 to 72 hrs. The class given is functional, cell-based. In outline: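 MCF-7 cells kept as for the parasite culture but with 5% fetal calf serum in place of 5% human serum. Seeded at 2 × 10^4 cells/well, then exposed to compound. Growth read by [3H]-hypoxanthine incorporation after 24 and 72 h incubation, run as for the P. falciparum assay: plates frozen and thawed, harvested on glass fibre filters, beta-counted. IC50 from linear least-squares regression. Doxorubicin as positive control.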

The test system of a further assay is Plasmodium falciparum. Put plainly: Antiplasmodial activity […] against chloroquine-resistant Plasmodium falciparum FcB1 by [3H]hypoxanthine uptake. Format: functional, organism-based. The settings on record: FcB1/Columbia. In outline: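 P. falciparum cultured continuously and synchronized by 5% D-sorbitol lysis. Parasites incubated with compound for 48 h, with [3H]-hypoxanthine added 24 h before freezing. Plates freeze-thawed, harvested onto glass fibre filters, and incorporation read by beta counting. IC50 from linear least-squares regression; chloroquine as positive control.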

Assay [1] in a line: Ratio IC50 for human MCF7 cells to IC50 for chloroquine-resistant Plasmodium falciparum FcB1. The class given is functional.

With `CC(C)=CCc1c(O)cc2oc3c(CC=C(C)C)c(O)c4c(c3c(=O)c2c1O)CC(O)C(C)(C)O4` (centres undefined), the result with MCF7 was Active.
Turning to `COc1c(O)cc2oc3cc(O)c(C/C=C(\C)CCC=C(C)C)c(O)c3c(=O)c2c1CC=C(C)C` [BUTYRAXANTHONE A], the figures for the IC50 in the assay on Plasmodium falciparum and in the assay on MCF7 were 3 µg/mL (≈ 6.27 µM) and 3.5 µg/mL (≈ 7.31 µM), respectively. For the same compound, the “Ratio IC50” value in assay [1] came out at 1.17.
Taken in the same sequence, the figures for `CC(C)=CCc1c(O)c(O)c(CC=C(C)C)c2c(=O)c3c(O)c4c(cc3oc12)OC(C)(C)C=C4` [BUTYRAXANTHONE B] were 2.7 µg/mL (≈ 5.84 µM), 3.3 µg/mL (≈ 7.13 µM) and 1.22.
Regarding `COc1c(O)cc2oc3cc(O)cc(O)c3c(=O)c2c1CC=C(C)CCCC(C)(C)O` [BUTYRAXANTHONE D], the IC50 in the assay with Plasmodium falciparum amounted to 10 µg/mL (≈ 23.3 µM); in the assay on MCF7, 1.3 µg/mL (≈ 3.03 µM). In assay [1], the “Ratio IC50” value is listed as under 0.13.
Turning to `CCN(CC)CCCC(C)Nc1ccnc2cc(Cl)ccc12` (centres undefined) [CHLOROQUINE], the IC50 in the assay on MCF7 was over 100 µg/mL.
For the compound `CC(C)=CCc1c(O)cc2oc3c(CC=C(C)C)c(O)c(O)c(CC=C(C)C)c3c(=O)c2c1O` [GARCINONE E], the figures for the IC50 with Plasmodium falciparum and in the assay on MCF7 were 2.8 µg/mL (≈ 6.03 µM) and 1.5 µg/mL (≈ 3.23 µM), respectively. For the same compound, in assay [1], the “Ratio IC50” value was determined as 0.54.
Take `CC(C)=CCc1c(O)c(CC=C(C)C)c2oc3c(O)ccc(O)c3c(=O)c2c1O` [GARTANIN]: the IC50 was 3.1 µg/mL (≈ 7.82 µM) in the assay on Plasmodium falciparum and 1.2 µg/mL (≈ 3.03 µM) in the assay with MCF7. Further, the “Ratio IC50” value in assay [1] was determined as 0.39.
For the compound `COc1c(O)cc2oc3cc4c(c(O)c3c(=O)c2c1CC=C(C)C)C=CC(C)(C)O4` [MANGOSTANIN], the half-inhibitory concentration (IC50) with Plasmodium falciparum is over 1.9 µg/mL; in the assay on MCF7 it was 3.9 µg/mL (≈ 9.55 µM). Further, the “Ratio IC50” value in assay [1] was under 2.05.
With `COc1c(O)cc2oc3cc(O)c(CC=C(C)C)c(O)c3c(=O)c2c1CC=C(C)C` [MANGOSTIN], the IC50 was 2.9 µg/mL (≈ 7.07 µM) with Plasmodium falciparum and 3.5 µg/mL (≈ 8.53 µM) in the assay on MCF7. Besides, the “Ratio IC50” value in assay [1] worked out at 1.21.
`COc1c(O)cc2oc3cc(O)cc(O)c3c(=O)c2c1C/C=C(\C)CCC=C(C)C` [RUBRAXANTHONE]: the results for the IC50 in the assay on Plasmodium falciparum and in the assay with MCF7 were 3.4 µg/mL (≈ 8.28 µM) and 2.6 µg/mL (≈ 6.33 µM), respectively. Also, in assay [1], the “Ratio IC50” value was determined as 0.76.
For `CC(C)=CCc1c(O)cc2oc3c(CC=C(C)C)c(O)c4c(c3c(=O)c2c1O)C=CC(C)(C)O4` [TOVOPHYLLINE A], the figures for the IC50 with Plasmodium falciparum and in the assay on MCF7 were 2.8 µg/mL (≈ 6.05 µM) and 2.6 µg/mL (≈ 5.62 µM), respectively. The “Ratio IC50” value in assay [1] is given as 0.93.
